ChEMBL document CHEMBL1153433, “Design and synthesis of 2-amino-4-methylpyridine analogues as inhibitors for inducible nitric oxide synthase and in vivo evaluation of [18F]6-(2-fluoropropyl)-4-methyl-pyridin-2-amine as a potential PET tracer for inducible nitric oxide synthase” (J Med Chem, 2009)

Experiments:
Blood [1] = assay: Biodistribution in C57BL/6N mouse blood at 50 uCi/110 uL, iv after 30 mins; type: ADME, organism-based; conditions: in vivo, 0.5 h
Procedure, shortened: (§1)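 Untreated (control) male C57BL/6N mice aged 6-8 weeks. HPLC-purified tracer, ~50 μCi in 10% ethanol/saline, given i.v. via the tail vein. Mice were sacrificed at 5 min, 30 min, 1 h and 2 h post-injection. Tissues were removed, weighed and gamma-counted against diluted injectate standards. Data are %ID/g, mean ± SD, n = 4.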

Blood [2] = assay: Biodistribution in LPS treated C57BL/6N mouse blood at 50 uCi/110 uL, iv administered 6 hrs […] LPS challenge measured after 1 hr post drug dose; type: ADME, organism-based; conditions: in vivo
Procedure, shortened: (§2)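 Male C57BL/6N mice aged 6-8 weeks received E. coli O127:B8 LPS in PBS, 10 mg/kg i.v., 6 h before tracer. Tracer ~50 μCi in 10% ethanol/saline, i.v. tail vein. Sacrifice was at 5 min, 30 min, 1 h or 2 h post-injection. Organs were weighed and gamma-counted with injectate standards. Data are %ID/g, mean ± SD, n = 4.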

Muscle tissue [3] = assay: Biodistribution in LPS treated C57BL/6N mouse muscle at 50 uCi/110 uL, iv administered 6 hrs […] LPS challenge measured after 5 mins post drug dose; type: ADME, organism-based; conditions: in vivo
Procedure, shortened: (§3)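 Male C57BL/6N mice, 6-8 weeks; LPS (E. coli O127:B8) in PBS, 10 mg/kg i.v., given 6 h before tracer. HPLC-purified [18F]tracer ~50 μCi in 10% ethanol/saline i.v. via tail vein. Killed at 5 min, 30 min, 1 h or 2 h; tissues weighed and gamma-counted against diluted injectate standards. Reported as %ID/g, mean ± SD, n = 4.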

[4] = Metabolic stability in Sprague-Dawley rat plasma assessed as parent compound remaining at 400 uCi, iv after 5 mins by HPLC; type: ADME, organism-based; conditions: read-out: Stability
Procedure, shortened: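 Anesthetized male Sprague-Dawley rat given 400 μCi [18F]tracer in 10% ethanol/saline i.v. via tail vein. Blood drawn by cardiac puncture at 5 and 30 min. Plasma separated by centrifugation, treated with 3 equivalents of acetonitrile and centrifuged; supernatant filtered and analysed by HPLC. Samples kept on ice.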

Bone [5] = assay: Biodistribution in C57BL/6N mouse bone at 50 uCi/110 uL, iv after 5 mins; type: ADME, organism-based, Bone element; conditions: in vivo; procedure, shortened: as §1
Blood [6] = assay: Biodistribution in C57BL/6N mouse blood at 50 uCi/110 uL, iv after 1 hr; type: ADME, organism-based; conditions: in vivo; procedure, shortened: as §1
Lung [7] = assay: Biodistribution in LPS treated C57BL/6N mouse lung at 50 uCi/110 uL, iv administered 6 hrs […] LPS challenge measured after 5 mins post drug dose; type: ADME, organism-based; conditions: in vivo; procedure, shortened: as §3
Liver [8] = assay: Biodistribution in C57BL/6N mouse liver at 50 uCi/110 uL, iv after 2 hrs; type: ADME, organism-based; conditions: in vivo; procedure, shortened: as §1
Lung [9] = assay: Biodistribution in C57BL/6N mouse lung at 50 uCi/110 uL, iv after 30 mins; type: ADME, organism-based; conditions: in vivo, 0.5 h; procedure, shortened: as §1
Liver [10] = assay: Biodistribution in C57BL/6N mouse liver at 50 uCi/110 uL, iv after 1 hr; type: ADME, organism-based; conditions: in vivo; procedure, shortened: as §1
Heart [11] = assay: Biodistribution in C57BL/6N mouse heart at 50 uCi/110 uL, iv after 5 mins; type: ADME, organism-based; conditions: in vivo; procedure, shortened: as §1
Blood [12] = assay: Biodistribution in LPS treated C57BL/6N mouse blood at 50 uCi/110 uL, iv administered 6 hrs […] LPS challenge measured after 30 mins post drug dose; type: ADME, organism-based; conditions: in vivo, 0.5 h; procedure, shortened: as §2
Muscle tissue [13] = assay: Biodistribution in C57BL/6N mouse muscle at 50 uCi/110 uL, iv after 30 mins; type: ADME, organism-based; conditions: in vivo, 0.5 h; procedure, shortened: as §1
Heart [14] = assay: Biodistribution in LPS treated C57BL/6N mouse heart at 50 uCi/110 uL, iv administered 6 hrs […] LPS challenge measured after 5 mins post drug dose; type: ADME, organism-based; conditions: in vivo; procedure, shortened: as §2
Brain [15] = assay: Biodistribution in C57BL/6N mouse brain at 50 uCi/110 uL, iv after 5 mins; type: ADME, organism-based; conditions: in vivo; procedure, shortened: as §1
Heart [16] = assay: Biodistribution in LPS treated C57BL/6N mouse heart at 50 uCi/110 uL, iv administered 6 hrs […] LPS challenge measured after 2 hrs post drug dose; type: ADME, organism-based; conditions: in vivo; procedure, shortened: as §2
Brain [17] = assay: Biodistribution in LPS treated C57BL/6N mouse brain at 50 uCi/110 uL, iv administered 6 hrs […] LPS challenge measured after 1 hr post drug dose; type: ADME, organism-based; conditions: in vivo; procedure, shortened: as §2
Brain [18] = assay: Biodistribution in LPS treated C57BL/6N mouse brain at 50 uCi/110 uL, iv administered 6 hrs […] LPS challenge measured after 30 mins post drug dose; type: ADME, organism-based; conditions: in vivo, 0.5 h; procedure, shortened: as §2
Bone [19] = assay: Biodistribution in LPS treated C57BL/6N mouse bone at 50 uCi/110 uL, iv administered 6 hrs […] LPS challenge measured after 2 hrs post drug dose; type: ADME, organism-based, Bone element; conditions: in vivo; procedure, shortened: as §2
Muscle tissue [20] = assay: Biodistribution in C57BL/6N mouse muscle at 50 uCi/110 uL, iv after 5 mins; type: ADME, organism-based; conditions: in vivo; procedure, shortened: as §1
Bone [21] = assay: Biodistribution in C57BL/6N mouse bone at 50 uCi/110 uL, iv after 1 hr; type: ADME, organism-based, Bone element; conditions: in vivo; procedure, shortened: as §1
[22] = Metabolic stability in Sprague-Dawley rat whole blood at 400 uCi after 1 hr; type: ADME, tissue-based; conditions: read-out: Stability
Procedure, shortened: (§4)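 Heparinized whole blood (5 mL) from a mature male Sprague-Dawley rat incubated with ~400 μCi [18F]tracer at 37 °C for 5 min to 2 h. Aliquots lysed with 3 volumes of ethanol and centrifuged; supernatant and pellet gamma-counted. Supernatant species analysed by silica TLC (ethyl acetate), identified by co-elution with non-radioactive standard.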

Liver [23] = assay: Biodistribution in LPS treated C57BL/6N mouse liver at 50 uCi/110 uL, iv administered 6 hrs […] LPS challenge measured after 5 mins post drug dose; type: ADME, organism-based; conditions: in vivo; procedure, shortened: as §3
Bone [24] = assay: Biodistribution in LPS treated C57BL/6N mouse bone at 50 uCi/110 uL, iv administered 6 hrs […] LPS challenge measured after 30 mins post drug dose; type: ADME, organism-based, Bone element; conditions: in vivo, 0.5 h; procedure, shortened: as §2
Liver [25] = assay: Biodistribution in LPS treated C57BL/6N mouse liver at 50 uCi/110 uL, iv administered 6 hrs […] LPS challenge measured after 1 hr post drug dose; type: ADME, organism-based; conditions: in vivo; procedure, shortened: as §3
Blood [26] = assay: Biodistribution in LPS treated C57BL/6N mouse blood at 50 uCi/110 uL, iv administered 6 hrs […] LPS challenge measured after 2 hrs post drug dose; type: ADME, organism-based; conditions: in vivo; procedure, shortened: as §2
Heart [27] = assay: Biodistribution in LPS treated C57BL/6N mouse heart at 50 uCi/110 uL, iv administered 6 hrs […] LPS challenge measured after 30 mins post drug dose; type: ADME, organism-based; conditions: in vivo, 0.5 h; procedure, shortened: as §2
Heart [28] = assay: Biodistribution in C57BL/6N mouse heart at 50 uCi/110 uL, iv after 1 hr; type: ADME, organism-based; conditions: in vivo; procedure, shortened: as §1
[29] = Metabolic stability in Sprague-Dawley rat whole blood at 400 uCi after 2 hrs; type: ADME, tissue-based; conditions: read-out: Stability; procedure, shortened: as §4
Brain [30] = assay: Biodistribution in LPS treated C57BL/6N mouse brain at 50 uCi/110 uL, iv administered 6 hrs […] LPS challenge measured after 5 mins post drug dose; type: ADME, organism-based; conditions: in vivo; procedure, shortened: as §2
Kidney [31] = assay: Biodistribution in C57BL/6N mouse kidney at 50 uCi/110 uL, iv after 1 hr; type: ADME, organism-based; conditions: in vivo; procedure, shortened: as §1
Kidney [32] = assay: Biodistribution in LPS treated C57BL/6N mouse kidney at 50 uCi/110 uL, iv administered 6 hrs […] LPS challenge measured after 30 mins post drug dose; type: ADME, organism-based; conditions: in vivo, 0.5 h; procedure, shortened: as §3
Muscle tissue [33] = assay: Biodistribution in C57BL/6N mouse muscle at 50 uCi/110 uL, iv after 2 hrs; type: ADME, organism-based; conditions: in vivo; procedure, shortened: as §1

SMILES: Cc1cc(N)nc(CC(C)[18F])c1 (stereo not drawn)
- Drug uptake (Blood [1]): 1.22 % ID/g
- Drug uptake (Blood [2]): 0.86 % ID/g
- Drug uptake (Muscle tissue [3]): 1.64 % ID/g
- remaining at 5 min [4]: 40.3%
- Drug uptake (Bone [5]): 1.52 % ID/g
- Drug uptake (Blood [6]): 0.31 % ID/g
- Drug uptake (Lung [7]): 4.32 % ID/g
- Drug uptake (Liver [8]): 0.74 % ID/g
- Drug uptake (Lung [9]): 1.14 % ID/g
- Drug uptake (Liver [10]): 2.59 % ID/g
- Drug uptake (Heart [11]): 1.5 % ID/g
- Drug uptake (Blood [12]): 2.09 % ID/g
- Drug uptake (Muscle tissue [13]): 0.71 % ID/g
- Drug uptake (Heart [14]): 2.03 % ID/g
- Drug uptake (Brain [15]): 1.6 % ID/g
- Drug uptake (Heart [16]): 0.12 % ID/g
- Drug uptake (Brain [17]): 0.19 % ID/g
- Drug uptake (Brain [18]): 0.52 % ID/g
- Drug uptake (Bone [19]): 3.77 % ID/g
- Drug uptake (Muscle tissue [20]): 1.25 % ID/g
- Drug uptake (Bone [21]): 2.57 % ID/g
- remaining at 1 h, 400 uCi [22]: 80%
- Drug uptake (Liver [23]): 24.6 % ID/g
- Drug uptake (Bone [24]): 3.7 % ID/g
- Drug uptake (Liver [25]): 2.63 % ID/g
- Drug uptake (Blood [26]): 0.23 % ID/g
- Drug uptake (Heart [27]): 1.02 % ID/g
- Drug uptake (Heart [28]): 0.19 % ID/g
- remaining at 2 h, 400 uCi [29]: 75%
- Drug uptake (Brain [30]): 1.81 % ID/g
- Drug uptake (Kidney [31]): 2.2 % ID/g
- Drug uptake (Kidney [32]): 10.9 % ID/g
- Drug uptake (Muscle tissue [33]): 0.34 % ID/g
